# Reference: ChEMBL document CHEMBL1158538, “(-)-Menthylamine derivatives as potent and selective antagonists of transient receptor potential melastatin type-8 (TRPM8) channels” (Bioorg Med Chem Lett, 2010)
# Target: T1, Transient receptor potential cation channel subfamily V member 1 (Homo sapiens, UniProt Q8NER1)
# Experiment: Agonist activity at human TRPV1 receptor expressed in HEK293 cells assessed as intracellular calcium stimulation relative to inomycin
# Assay type: functional, cell-based
# Outline: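 Ca2+ elevation in HEK-293 cells stably expressing human TRPV1, expressed as percent of the ionomycin ([…]) response. Not measurable if below 10%. Mean ± SEM, N = 3.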
# T1 sequence (Q8NER1 whole entry): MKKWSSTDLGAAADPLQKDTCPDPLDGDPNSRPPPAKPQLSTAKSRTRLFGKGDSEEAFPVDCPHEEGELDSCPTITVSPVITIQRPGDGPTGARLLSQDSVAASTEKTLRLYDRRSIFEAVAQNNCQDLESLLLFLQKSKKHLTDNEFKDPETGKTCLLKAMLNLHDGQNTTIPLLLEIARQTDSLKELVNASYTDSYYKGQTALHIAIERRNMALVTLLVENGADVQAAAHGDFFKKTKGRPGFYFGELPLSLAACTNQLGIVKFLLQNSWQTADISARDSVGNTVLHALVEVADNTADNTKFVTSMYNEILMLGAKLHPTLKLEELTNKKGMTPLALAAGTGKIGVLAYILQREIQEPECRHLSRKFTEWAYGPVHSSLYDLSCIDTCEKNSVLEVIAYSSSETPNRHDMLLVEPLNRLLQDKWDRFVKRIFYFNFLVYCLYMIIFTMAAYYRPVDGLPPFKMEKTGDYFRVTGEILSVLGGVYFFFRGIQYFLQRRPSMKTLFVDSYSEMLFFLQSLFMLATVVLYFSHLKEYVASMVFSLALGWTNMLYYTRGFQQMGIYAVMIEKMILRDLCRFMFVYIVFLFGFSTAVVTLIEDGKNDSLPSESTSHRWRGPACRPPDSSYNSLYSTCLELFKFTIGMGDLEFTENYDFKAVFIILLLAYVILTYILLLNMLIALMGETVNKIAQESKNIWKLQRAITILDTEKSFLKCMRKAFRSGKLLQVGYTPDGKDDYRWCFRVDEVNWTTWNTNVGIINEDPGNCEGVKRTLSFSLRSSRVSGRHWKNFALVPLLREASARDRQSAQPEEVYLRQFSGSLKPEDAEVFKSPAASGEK
row,Efficacy,Compound
1,24.4%,CC(C)[C@@H]1CC[C@@H](C)C[C@H]1NC(=O)NC12CC3CC(CC(C3)C1)C2
2,3.4%,Cc1ccc(OC(=O)N[C@@H]2C[C@H](C)CC[C@H]2C(C)C)cc1
3,53.8%,CC(C)[C@@H]1CC[C@@H](C)C[C@H]1NC(=O)c1ccc(Cl)cc1
4,4.4%,CC(C)[C@@H]1CC[C@@H](C)C[C@H]1NC(=O)Oc1ccc(-c2ccccc2)cc1
5,63.2%,COc1cc(CNC(=O)N[C@@H]2C[C@H](C)CC[C@H]2C(C)C)ccc1O
6,4.4%,CCCCCCCC/C=C\CCCCCCCC(=O)N[C@@H]1C[C@H](C)CC[C@H]1C(C)C
7,46.6%,COc1ccc(OC(=O)N[C@@H]2C[C@H](C)CC[C@H]2C(C)C)cc1
8,50.9%,CC(C)[C@@H]1CC[C@@H](C)C[C@H]1NC(=O)Oc1cccc(-c2ccccc2)c1
9,15.1%,CC(C)[C@@H]1CC[C@@H](C)C[C@H]1NC(=O)Oc1ccc(Cl)cc1
10,9.6%,COc1ccc(C(=O)N[C@@H]2C[C@H](C)CC[C@H]2C(C)C)cc1

row,Compound,Efficacy
1,CC(C)[C@@H]1CC[C@@H](C)C[C@H]1NC(=O)Oc1ccc(C(C)(C)C)cc1,23.8%

# Target: Transient receptor potential cation channel subfamily A member 1 (Rattus norvegicus) (UniProt Q6RI86)
# Sequence (Q6RI86 whole entry): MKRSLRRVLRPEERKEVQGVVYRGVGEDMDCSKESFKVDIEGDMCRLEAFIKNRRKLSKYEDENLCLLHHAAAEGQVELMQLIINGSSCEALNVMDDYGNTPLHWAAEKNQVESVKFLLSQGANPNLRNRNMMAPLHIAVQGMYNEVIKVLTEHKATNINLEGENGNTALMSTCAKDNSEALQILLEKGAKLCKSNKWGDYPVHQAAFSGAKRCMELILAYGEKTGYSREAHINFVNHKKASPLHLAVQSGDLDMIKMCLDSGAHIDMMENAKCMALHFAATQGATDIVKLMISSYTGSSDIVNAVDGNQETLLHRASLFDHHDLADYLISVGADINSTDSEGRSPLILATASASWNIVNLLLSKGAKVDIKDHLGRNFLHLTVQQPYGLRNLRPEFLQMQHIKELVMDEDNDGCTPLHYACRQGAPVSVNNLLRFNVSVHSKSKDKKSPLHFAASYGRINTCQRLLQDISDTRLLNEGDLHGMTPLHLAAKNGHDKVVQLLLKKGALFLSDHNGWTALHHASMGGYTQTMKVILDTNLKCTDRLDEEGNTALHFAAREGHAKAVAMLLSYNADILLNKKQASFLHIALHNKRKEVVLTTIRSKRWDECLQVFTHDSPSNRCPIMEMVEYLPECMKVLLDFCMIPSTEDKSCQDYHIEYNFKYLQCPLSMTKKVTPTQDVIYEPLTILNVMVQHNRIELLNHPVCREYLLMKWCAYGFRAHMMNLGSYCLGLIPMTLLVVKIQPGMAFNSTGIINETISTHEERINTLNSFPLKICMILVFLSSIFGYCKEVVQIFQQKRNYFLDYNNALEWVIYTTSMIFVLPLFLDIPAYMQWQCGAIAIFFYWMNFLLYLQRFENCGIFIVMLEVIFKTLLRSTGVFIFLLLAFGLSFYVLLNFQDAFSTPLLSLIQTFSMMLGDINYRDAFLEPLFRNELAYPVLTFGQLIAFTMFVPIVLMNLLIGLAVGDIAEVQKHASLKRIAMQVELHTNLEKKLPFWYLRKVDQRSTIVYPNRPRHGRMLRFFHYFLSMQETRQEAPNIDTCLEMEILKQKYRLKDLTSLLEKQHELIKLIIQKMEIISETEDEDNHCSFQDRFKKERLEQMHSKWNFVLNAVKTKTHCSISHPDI
# Experiment: Agonist activity at rat TRPA1 receptor expressed in HEK293 cells assessed as intracellular calcium stimulation relative to isothiocyanate
# Assay type: functional, cell-based
# Outline: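 Intracellular Ca2+ rise in HEK-293 cells stably transfected with rat TRPA1, given as percent of the response to allyl isothiocyanate (100 µM). Efficacy under 10% scored not measurable. N = 3, mean ± SEM.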
row,Efficacy,Compound
1,159%,CC(C)[C@@H]1CC[C@@H](C)C[C@H]1NC(=O)NC12CC3CC(CC(C3)C1)C2
2,73.9%,Cc1ccc(OC(=O)N[C@@H]2C[C@H](C)CC[C@H]2C(C)C)cc1
3,223%,CC(C)[C@@H]1CC[C@@H](C)C[C@H]1NC(=O)c1ccc(Cl)cc1
4,87.2%,CC(C)[C@@H]1CC[C@@H](C)C[C@H]1NC(=O)Oc1ccc(-c2ccccc2)cc1
5,< 10%,COc1cc(CNC(=O)N[C@@H]2C[C@H](C)CC[C@H]2C(C)C)ccc1O
6,< 10%,CCCCCCCC/C=C\CCCCCCCC(=O)N[C@@H]1C[C@H](C)CC[C@H]1C(C)C
7,135%,COc1ccc(OC(=O)N[C@@H]2C[C@H](C)CC[C@H]2C(C)C)cc1
8,282%,CC(C)[C@@H]1CC[C@@H](C)C[C@H]1NC(=O)Oc1cccc(-c2ccccc2)c1
9,181%,CC(C)[C@@H]1CC[C@@H](C)C[C@H]1NC(=O)Oc1ccc(Cl)cc1
10,< 10%,COc1ccc(C(=O)N[C@@H]2C[C@H](C)CC[C@H]2C(C)C)cc1

row,Compound,Efficacy
1,CC(C)[C@@H]1CC[C@@H](C)C[C@H]1NC(=O)Oc1ccc(C(C)(C)C)cc1,76%

# Target: Transient receptor potential cation channel subfamily A member 1 (Rattus norvegicus, UniProt Q6RI86)
# Sequence (Q6RI86 whole entry): as above
# Experiment: Agonist activity at rat TRPA1 receptor expressed in HEK293 cells assessed as intracellular calcium stimulation
# Assay type: functional, cell-based
# Outline: (§1)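 Stably transfected HEK-293 lines (human TRPV1 or rat TRPA1) exposed to compound; rise in intracellular Ca2+ recorded. Non-transfected HEK-293 cells served as control. EC50 reported as mean ± SEM, N = 3.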
row,EC50,Compound
1,11.2 µM,CC(C)[C@@H]1CC[C@@H](C)C[C@H]1NC(=O)NC12CC3CC(CC(C3)C1)C2
2,0.7 µM,Cc1ccc(OC(=O)N[C@@H]2C[C@H](C)CC[C@H]2C(C)C)cc1
3,40.2 µM,CC(C)[C@@H]1CC[C@@H](C)C[C@H]1NC(=O)c1ccc(Cl)cc1
4,6.7 µM,CC(C)[C@@H]1CC[C@@H](C)C[C@H]1NC(=O)Oc1ccc(-c2ccccc2)cc1
5,3.2 µM,COc1ccc(OC(=O)N[C@@H]2C[C@H](C)CC[C@H]2C(C)C)cc1
6,31 µM,CC(C)[C@@H]1CC[C@@H](C)C[C@H]1NC(=O)Oc1cccc(-c2ccccc2)c1
7,7.1 µM,CC(C)[C@@H]1CC[C@@H](C)C[C@H]1NC(=O)Oc1ccc(Cl)cc1

row,Compound,EC50
1,CC(C)[C@@H]1CC[C@@H](C)C[C@H]1NC(=O)Oc1ccc(C(C)(C)C)cc1,11.7 µM

# Target: T1, Transient receptor potential cation channel subfamily V member 1
# Experiment: Agonist activity at human TRPV1 receptor expressed in HEK293 cells assessed as intracellular calcium stimulation
# Assay type: functional, cell-based
# Outline: as §1
row,EC50,Compound
1,1 µM,CC(C)[C@@H]1CC[C@@H](C)C[C@H]1NC(=O)NC12CC3CC(CC(C3)C1)C2
2,4.1 µM,CC(C)[C@@H]1CC[C@@H](C)C[C@H]1NC(=O)c1ccc(Cl)cc1
3,0.23 µM,COc1cc(CNC(=O)N[C@@H]2C[C@H](C)CC[C@H]2C(C)C)ccc1O
4,53.8 µM,COc1ccc(OC(=O)N[C@@H]2C[C@H](C)CC[C@H]2C(C)C)cc1
5,7.1 µM,CC(C)[C@@H]1CC[C@@H](C)C[C@H]1NC(=O)Oc1cccc(-c2ccccc2)c1
6,42.8 µM,CC(C)[C@@H]1CC[C@@H](C)C[C@H]1NC(=O)Oc1ccc(Cl)cc1

row,Compound,EC50
1,CC(C)[C@@H]1CC[C@@H](C)C[C@H]1NC(=O)Oc1ccc(C(C)(C)C)cc1,18.3 µM

# Target: T2, Transient receptor potential cation channel subfamily M member 8 (Rattus norvegicus, UniProt Q8R455)
# T2 sequence (Q8R455 whole entry): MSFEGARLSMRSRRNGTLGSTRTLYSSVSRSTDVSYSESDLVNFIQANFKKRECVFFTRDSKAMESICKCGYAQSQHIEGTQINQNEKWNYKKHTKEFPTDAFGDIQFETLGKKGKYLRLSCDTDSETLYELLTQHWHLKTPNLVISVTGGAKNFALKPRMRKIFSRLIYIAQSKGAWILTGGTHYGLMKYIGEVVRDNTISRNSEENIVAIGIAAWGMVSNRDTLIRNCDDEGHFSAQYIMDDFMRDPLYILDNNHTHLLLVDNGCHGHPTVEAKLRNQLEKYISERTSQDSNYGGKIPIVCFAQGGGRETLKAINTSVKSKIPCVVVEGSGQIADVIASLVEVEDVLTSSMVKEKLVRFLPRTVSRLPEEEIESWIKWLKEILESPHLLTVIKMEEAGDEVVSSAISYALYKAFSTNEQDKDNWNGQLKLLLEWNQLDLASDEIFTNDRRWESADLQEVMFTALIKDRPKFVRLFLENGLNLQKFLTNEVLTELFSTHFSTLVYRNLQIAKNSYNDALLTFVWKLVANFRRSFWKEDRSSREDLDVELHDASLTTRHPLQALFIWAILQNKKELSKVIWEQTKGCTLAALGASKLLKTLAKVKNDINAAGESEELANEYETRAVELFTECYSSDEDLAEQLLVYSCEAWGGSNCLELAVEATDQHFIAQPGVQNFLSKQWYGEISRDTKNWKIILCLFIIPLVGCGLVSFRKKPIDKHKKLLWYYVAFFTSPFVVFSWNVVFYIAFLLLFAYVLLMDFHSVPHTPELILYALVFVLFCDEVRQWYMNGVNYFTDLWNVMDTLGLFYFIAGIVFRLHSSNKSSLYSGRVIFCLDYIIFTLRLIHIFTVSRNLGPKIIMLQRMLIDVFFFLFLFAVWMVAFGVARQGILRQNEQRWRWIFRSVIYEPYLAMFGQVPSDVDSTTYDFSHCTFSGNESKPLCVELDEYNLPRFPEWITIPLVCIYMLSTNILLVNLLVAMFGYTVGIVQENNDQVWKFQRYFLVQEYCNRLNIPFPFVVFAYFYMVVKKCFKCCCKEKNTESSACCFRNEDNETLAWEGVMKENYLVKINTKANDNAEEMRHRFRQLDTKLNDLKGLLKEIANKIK
# Experiment: Antagonist activity at rat TRMP8 receptor expressed in HEK293 cells assessed as icilin-induced calcium elevation
# Assay type: functional, cell-based
# Outline: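 HEK-293 cells stably expressing rat TRPM8 received compound 5 min before icilin (0.25 µM). Inhibition of the intracellular Ca2+ elevation was measured. IC50 given as mean ± SEM of N = 3.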
row,IC50,Compound
1,> 100 µM,CC(C)[C@@H]1CC[C@@H](C)C[C@H]1NC(=O)NC12CC3CC(CC(C3)C1)C2
2,0.7 µM,Cc1ccc(OC(=O)N[C@@H]2C[C@H](C)CC[C@H]2C(C)C)cc1
3,1.6 µM,CC(C)[C@@H]1CC[C@@H](C)C[C@H]1NC(=O)c1ccc(Cl)cc1
4,7.4 µM,CC(C)[C@@H]1CC[C@@H](C)C[C@H]1NC(=O)Oc1ccc(-c2ccccc2)cc1
5,19.8 µM,COc1cc(CNC(=O)N[C@@H]2C[C@H](C)CC[C@H]2C(C)C)ccc1O
6,> 100 µM,CCCCCCCC/C=C\CCCCCCCC(=O)N[C@@H]1C[C@H](C)CC[C@H]1C(C)C
7,2.6 µM,COc1ccc(OC(=O)N[C@@H]2C[C@H](C)CC[C@H]2C(C)C)cc1
8,1.5 µM,CC(C)[C@@H]1CC[C@@H](C)C[C@H]1NC(=O)Oc1cccc(-c2ccccc2)c1
9,4.1 µM,CC(C)[C@@H]1CC[C@@H](C)C[C@H]1NC(=O)Oc1ccc(Cl)cc1
10,9.6 µM,COc1ccc(C(=O)N[C@@H]2C[C@H](C)CC[C@H]2C(C)C)cc1

row,Compound,IC50
1,CC(C)[C@@H]1CC[C@@H](C)C[C@H]1NC(=O)Oc1ccc(C(C)(C)C)cc1,0.08 µM

# Target: T2, Transient receptor potential cation channel subfamily M member 8
# Experiment: Antagonist activity at rat TRMP8 receptor expressed in HEK293 cells assessed as menthol-induced calcium elevation
# Assay type: functional, cell-based
# Outline: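 Rat TRPM8-transfected HEK-293 cells were pretreated with compound for 5 min, then challenged with menthol (20 µM). Block of the Ca2+ rise gave IC50 (means ± SEM, N = 3).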
row,IC50,Compound
1,> 100000 nM,CC(C)[C@@H]1CC[C@@H](C)C[C@H]1NC(=O)NC12CC3CC(CC(C3)C1)C2
2,1100 nM,Cc1ccc(OC(=O)N[C@@H]2C[C@H](C)CC[C@H]2C(C)C)cc1
3,700 nM,CC(C)[C@@H]1CC[C@@H](C)C[C@H]1NC(=O)c1ccc(Cl)cc1
4,700 nM,CC(C)[C@@H]1CC[C@@H](C)C[C@H]1NC(=O)Oc1ccc(-c2ccccc2)cc1
5,30500 nM,COc1cc(CNC(=O)N[C@@H]2C[C@H](C)CC[C@H]2C(C)C)ccc1O
6,60600 nM,CCCCCCCC/C=C\CCCCCCCC(=O)N[C@@H]1C[C@H](C)CC[C@H]1C(C)C
7,2200 nM,COc1ccc(OC(=O)N[C@@H]2C[C@H](C)CC[C@H]2C(C)C)cc1
8,50 nM,CC(C)[C@@H]1CC[C@@H](C)C[C@H]1NC(=O)Oc1cccc(-c2ccccc2)c1
9,800 nM,CC(C)[C@@H]1CC[C@@H](C)C[C@H]1NC(=O)Oc1ccc(Cl)cc1
10,12800 nM,COc1ccc(C(=O)N[C@@H]2C[C@H](C)CC[C@H]2C(C)C)cc1

row,Compound,IC50
1,CC(C)[C@@H]1CC[C@@H](C)C[C@H]1NC(=O)Oc1ccc(C(C)(C)C)cc1,100 nM
